We go through one compound from ChEMBL document CHEMBL1649314, “Experimental murine scedosporiosis: histopathology and azole treatment” (2010).

Test [1] deals with Scedosporium apiospermum. Description: Antifungal activity against Scedosporium apiospermum CBS 117407 infected in immunosuppressed OF1 mouse assessed as reduction in kidney fungal burden at 1.5 mg/kg/day, ip administered 24 hrs postinfection for 10 days measured after 20 days. In kind it is functional, organism-based.
Test [2] is described as follows: Antifungal activity against Scedosporium aurantiacum IHEM 15458 infected in immunosuppressed OF1 mouse assessed as prolonged survival of mouse at 1.5 mg/kg/day, ip administered 24 hrs postinfection for 10 days measured after 20 days. Format: functional, organism-based. Summed up:
(§1)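 Male OF1 mice immunosuppressed 1 day before infection with cyclophosphamide 200 mg/kg i.p. plus 5-fluorouracil 150 mg/kg i.v. Infection: 1 × 10^4 CFU of PDA-grown conidia in 0.2 ml saline via lateral tail vein. Treatment 1.5 mg/kg/day i.p., started 24 h post-challenge, given for 10 days; 10 mice/group; checked daily to day 20. Kaplan-Meier mean survival, log rank test.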

The test system of test [3] is Scedosporium apiospermum. Description: Antifungal activity against Scedosporium apiospermum IHEM 14464 by broth dilution method. Format: functional. Background: Broth dilution looks for growth in wells or tubes with falling amounts of substance.
Test [4] has as its system Scedosporium boydii. Description: Antifungal activity against Scedosporium boydii FMR 6694 infected in immunosuppressed OF1 mouse assessed as prolonged survival of mouse of mouse at 1.5 mg/kg/day, ip administered 24 hrs postinfection for 10 days measured after 20 days. In kind it is functional, organism-based. In a few lines: as §1
The nature of test [5]: Antifungal activity against Scedosporium aurantiacum CBS 116910 by broth dilution method. Format: functional.
Test [6] is described as follows: Antifungal activity against Scedosporium aurantiacum IHEM 15458 by broth dilution method. In kind it is functional.
The subject of test [7] is Scedosporium apiospermum. Description: Antifungal activity against Scedosporium apiospermum IHEM 14464 infected in immunosuppressed OF1 mouse assessed as reduction in kidney fungal burden at 1.5 mg/kg/day, ip administered 24 hrs postinfection for 10 days measured after 20 days. Format: functional, organism-based.
The subject of test [8] is Scedosporium aurantiacum. Description: Antifungal activity against Scedosporium aurantiacum CBS 116910 infected in immunosuppressed OF1 mouse assessed as reduction in kidney fungal burden at 1.5 mg/kg/day, ip administered 24 hrs postinfection for 10 days measured after 20 days. In kind it is functional, organism-based.
For test [9], the system named is Scedosporium apiospermum. Description: Antifungal activity against Scedosporium apiospermum IHEM 14464 infected in immunosuppressed OF1 mouse assessed as prolonged survival of mouse at 1.5 mg/kg/day, ip administered 24 hrs postinfection for 10 days measured after 20 days. In kind it is functional, organism-based. In a few lines:
as §1

Test [10] relates to Scedosporium boydii. Description: Antifungal activity against Scedosporium boydii FMR 8627 infected in immunosuppressed OF1 mouse assessed as reduction in kidney fungal burden at 1.5 mg/kg/day, ip administered 24 hrs postinfection for 10 days measured after 20 days. Format: functional, organism-based.
Test [11] concerns Scedosporium apiospermum. Description: Antifungal activity against Scedosporium apiospermum CBS 117407 infected in immunosuppressed OF1 mouse assessed as prolonged survival of mouse at 1.5 mg/kg/day, ip administered 24 hrs postinfection for 10 days measured after 20 days. In kind it is functional, organism-based. In a few lines:
as §1

In test [12] the test system is Scedosporium aurantiacum. Description: Antifungal activity against Scedosporium aurantiacum IHEM 15458 infected in immunosuppressed OF1 mouse assessed as reduction in kidney fungal burden at 1.5 mg/kg/day, ip administered 24 hrs postinfection measured on day 4 postinfection.
The test system of test [13] is Scedosporium apiospermum. Description: Antifungal activity against Scedosporium apiospermum CBS 117407 by broth dilution method. In kind it is functional.
Test [14] deals with Scedosporium boydii. Description: Antifungal activity against Scedosporium boydii FMR 8627 by broth dilution method. In kind it is functional.
Test [15] deals with Scedosporium boydii. Description: Antifungal activity against Scedosporium boydii FMR 6694 by broth dilution method. In kind it is functional.
Test [16] concerns Scedosporium boydii. Description: Antifungal activity against Scedosporium boydii FMR 6694 infected in immunosuppressed OF1 mouse assessed as reduction in kidney fungal burden at 1.5 mg/kg/day, ip administered 24 hrs postinfection for 10 days measured after 20 days. In kind it is functional, organism-based.
The nature of test [17]: Antifungal activity against Scedosporium aurantiacum CBS 116910 infected in immunosuppressed OF1 mouse assessed as prolonged survival of mouse at 1.5 mg/kg/day, ip administered 24 hrs postinfection for 10 days measured after 20 days. In kind it is functional, organism-based. Summed up:
as §1

Test [18] has as its system Scedosporium boydii. Description: Antifungal activity against Scedosporium boydii FMR 8627 infected in immunosuppressed OF1 mouse assessed as prolonged survival of mouse at 1.5 mg/kg/day, ip administered 24 hrs postinfection for 10 days measured after 20 days. Format: functional, organism-based. Summed up:
as §1

Molecules are shown by their SMILES. Values after ≈ are worked out from the molar mass of the structure shown. Active and inactive are the calls of the source.

By MIC is commonly meant the smallest concentration in the dilution series that meets the test's criterion for growth inhibition. A higher MIC goes with weaker potency. As to `C[C@@H]1[C@H](O)[C@@H](C)/C=C/C=C/C=C/C=C/C=C/C=C/C=C/[C@H](O[C@@H]2O[C@H](C)[C@@H](O)[C@H](N)[C@@H]2O)C[C@@H]2O[C@](O)(C[C@@H](O)C[C@@H](O)[C@H](O)CC[C@@H](O)C[C@@H](O)CC(=O)O[C@H]1C)C[C@H](O)[C@H]2C(=O)O` [AMPHOTERICIN B], the outcome (with Scedosporium apiospermum [1]; in [2]; with Scedosporium boydii [4]; in the test with Scedosporium apiospermum [7]; in the test on Scedosporium aurantiacum [8]; in the test with Scedosporium apiospermum [9]) was inactive. Moreover, the result (in the test on Scedosporium boydii [10]; in the test on Scedosporium apiospermum [11]; in the test with Scedosporium aurantiacum [12]; in the test with Scedosporium boydii [16]; in [17]; in the test on Scedosporium boydii [18]) was inactive. The MIC against Scedosporium apiospermum [3] was 32 µg/mL (≈ 34.6 µM); in [5], 32 µg/mL (≈ 34.6 µM); in [6], 32 µg/mL (≈ 34.6 µM); in the test on Scedosporium apiospermum [13], 8 µg/mL (≈ 8.66 µM); against Scedosporium boydii [14] it was 8 µg/mL (≈ 8.66 µM); in the test with Scedosporium boydii [15], 32 µg/mL (≈ 34.6 µM).
